Results as given in BindingDB's records for doi:10.1021/jm301253y (University of Florida, 2013).
pEC50: −log10 of the molar value.

How the values were obtained:
Melanocortin receptor 4 = Melanocortin receptor 4 (Mus musculus, UniProt P56450); experiment: Agonist activity at mouse MC4 receptor expressed in HEK293 cells after 6 hrs by cAMP-based beta-galactosidase reporter gene assay
How it was run: (§1)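 HEK-293 cells stably expressing the mouse receptor, kept in DMEM with 10% fetal calf serum, transfected with CRE/β-galactosidase reporter. Efficacy is relative to NDP-MSH on the same plate. EC50 is the mean of duplicate wells from three or more independent experiments, fitted by nonlinear least squares.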

Melanocortin receptor 3 = Melanocortin receptor 3 (Mus musculus, UniProt P33033); experiment: Agonist activity at mouse MC3 receptor expressed in HEK293 cells after 6 hrs by cAMP-based beta-galactosidase reporter gene assay; how it was run: as §1
Chain of Melanocortin receptor 3 (P33033 whole entry): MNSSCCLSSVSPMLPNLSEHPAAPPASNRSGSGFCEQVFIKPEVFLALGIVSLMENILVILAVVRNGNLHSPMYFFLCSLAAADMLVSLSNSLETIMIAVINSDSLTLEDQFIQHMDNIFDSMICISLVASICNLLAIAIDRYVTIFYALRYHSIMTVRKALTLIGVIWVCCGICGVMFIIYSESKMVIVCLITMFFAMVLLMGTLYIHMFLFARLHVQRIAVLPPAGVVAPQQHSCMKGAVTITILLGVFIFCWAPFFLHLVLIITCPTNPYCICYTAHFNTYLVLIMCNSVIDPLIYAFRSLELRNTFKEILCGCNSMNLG

[1] = biological target: Melanocyte-stimulating hormone receptor (Mus musculus, UniProt Q01727); experiment: Agonist activity at mouse MC1 receptor expressed in HEK293 cells after 6 hrs by cAMP-based beta-galactosidase reporter gene assay; how it was run: as §1
Chain of Melanocyte-stimulating hormone receptor (Q01727 whole entry): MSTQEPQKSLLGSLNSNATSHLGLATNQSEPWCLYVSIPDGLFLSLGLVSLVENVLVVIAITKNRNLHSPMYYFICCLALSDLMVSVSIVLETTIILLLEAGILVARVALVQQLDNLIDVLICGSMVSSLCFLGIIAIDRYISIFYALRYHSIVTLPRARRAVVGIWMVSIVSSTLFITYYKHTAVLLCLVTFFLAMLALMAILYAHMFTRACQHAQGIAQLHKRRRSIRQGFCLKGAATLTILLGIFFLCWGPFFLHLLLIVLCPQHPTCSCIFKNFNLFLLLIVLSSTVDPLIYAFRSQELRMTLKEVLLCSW

Melanocortin receptor 5 = Melanocortin receptor 5 (Mus musculus, UniProt P41149); experiment: Agonist activity at mouse MC5 receptor expressed in HEK293 cells after 6 hrs by cAMP-based beta-galactosidase reporter gene assay; how it was run: as §1
Chain of Melanocortin receptor 5 (P41149 whole entry): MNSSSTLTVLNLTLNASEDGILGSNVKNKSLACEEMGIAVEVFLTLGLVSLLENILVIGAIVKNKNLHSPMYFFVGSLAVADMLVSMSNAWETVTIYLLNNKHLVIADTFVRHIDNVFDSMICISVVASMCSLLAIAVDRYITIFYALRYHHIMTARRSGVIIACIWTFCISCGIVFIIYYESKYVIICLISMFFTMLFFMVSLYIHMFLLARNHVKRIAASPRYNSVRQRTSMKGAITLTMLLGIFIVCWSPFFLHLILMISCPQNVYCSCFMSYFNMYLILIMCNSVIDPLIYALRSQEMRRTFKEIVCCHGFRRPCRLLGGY

Chain of Melanocortin receptor 4 (P56450 whole entry): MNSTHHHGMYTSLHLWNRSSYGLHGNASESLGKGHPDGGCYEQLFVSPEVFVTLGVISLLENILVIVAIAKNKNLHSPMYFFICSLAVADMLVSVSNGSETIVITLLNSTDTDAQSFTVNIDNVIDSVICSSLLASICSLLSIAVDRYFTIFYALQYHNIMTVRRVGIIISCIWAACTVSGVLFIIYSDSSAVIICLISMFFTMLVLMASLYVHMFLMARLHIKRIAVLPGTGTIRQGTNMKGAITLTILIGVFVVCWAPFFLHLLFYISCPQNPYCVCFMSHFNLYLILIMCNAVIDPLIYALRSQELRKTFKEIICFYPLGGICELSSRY

## C[C@@H]1NC(=O)[C@H](CC(N)=O)NC(=O)[C@@H](Cc2c[nH]c3ccccc23)[C@]23CCCN2C(=O)[C@@H](CSCC3=O)NC(=O)[C@@H](Cc2ccccc2)NC(=O)[C@H](Cc2cnc[nH]2)NC(=O)[C@@H](NC(=O)[C@@H](N)Cc2ccc(O)cc2)CSSC[C@@H](C(=O)N[C@@H](Cc2ccc(O)cc2)C(N)=O)NC(=O)[C@H](Cc2ccccc2)NC1=O
Melanocortin receptor 4
  pEC50: 5.90
Melanocortin receptor 3
  pEC50: 5.15
[1]
  pEC50: 7.80
Melanocortin receptor 5
  pEC50: 6.20
